Measurements taken from ChEMBL document CHEMBL1129253, “Synthesis and pharmacological activity of triazole derivatives inhibiting eosinophilia” (1996).

system: Rattus norvegicus; test: Inhibitory activity against eosinophilia when administered orally in rats; conditions: po, read-out: ID50 (the source's name)

Row | Compound | ED50 [mg/kg]
1 | C/N=C(\S)n1nc(-c2ccc(Cl)cc2)nc1N | 0.3

system: Rattus norvegicus; test: Inhibitory activity against eosinophilia when administered intraperitoneally in rats; conditions: ip, read-out: ID50 (the source's name)

Row | Compound | ED50 [mg/kg]
2 | C/N=C(\S)n1nc(-c2ccc(Cl)cc2)nc1N | 0.07

system: Rattus norvegicus; test: Tested for sephadex-induced lung Eosinophilia inhibition at 30 mg/kg in rat; type: functional; conditions: not given
Procedure, shortened: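 Male Wistar rats (5/group) received 1 mL Sephadex G-200 (0.5 mg/mL in saline, boiled 5 h) by tail vein on days 0, 3 and 5. Drug or vehicle was given ip 10 min before each injection. On day 7, lungs were lavaged three times with heparinized PBS at 37 °C. Eosinophils and total cells were counted in Hinkelman reagent. % inhibition compares group-mean eosinophil/total ratios with vehicle.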

Row | Compound | inhibition in vivo at 30 mg/kg [%]
3 | CCCCCC/N=C(\S)n1ncnc1N | -1
4 | C/N=C(\S)n1nc(C)nc1N | 13
5 | CNC(=S)n1ncnc1NC | -1
6 | C/N=C(\S)n1nc(-c2ccc(C#N)cc2)nc1N | 87
7 | CSC(=S)n1ncnc1N | 36
8 | C/N=C(\S)Nc1ccc(-c2nc(N)n(/C(S)=N/C)n2)cc1 | 31
9 | C/N=C(\S)c1ncccc1N | 9
10 | C/N=C(\S)n1nc(-c2ccc(C)cc2)nc1N | 65
11 | C/N=C(\S)c1cccnc1N | 27
12 | CCC/N=C(\S)n1ncnc1N | 93
13 | Nc1ncnn1/C(S)=N/CCCCCO | -17
14 | CNC(=S)n1nc(-c2ccc(OC)cc2)nc1N | 70
15 | Nc1ncnn1/C(S)=N/C1CCCCC1 | 31
16 | C/N=C(\S)n1nc(-c2ccc(Cl)cc2)nc1N | 88
17 | CNC(=S)n1nc(SC)nc1N | 54
18 | CNC(=O)n1ncnc1N | 40
19 | CS(=O)(=O)n1ncnc1N | -40
20 | C/N=C(\S)n1cnc(N)n1 | 25

Row | Compound | inhibition in vivo at 30 mg/kg [%]
21 | CCOC(=O)C(=O)Nc1ccc(-c2nc(N)n(/C(S)=N/C)n2)cc1 | 49
22 | C/N=C(\S)n1nnnc1N | 53
23 | Nc1ncnn1/C(S)=N/c1ccccc1 | -7
24 | S=C(NC1CCCCC1)n1cncn1 | 0
25 | CCOCCC/N=C(\S)n1ncnc1N | 1
26 | C/N=C(\S)c1sccc1N | 4
27 | C/N=C(\S)c1c[nH]nc1N | -22
28 | C/N=C(\S)n1nccc1N | 27
29 | C/N=C(\S)c1ccccc1N | 47
30 | C/N=C(\S)c1nccnc1N | 27
31 | C/N=C(\S)n1nc(N)nc1N | 53
32 | CN(C)C(=S)n1ncnc1N | 34
33 | C/N=C(\S)n1nc(-c2ccccc2)nc1N | 54
34 | C/N=C(\S)c1[nH]cnc1N | 5
35 | Nc1ncnn1/C(S)=N/Cc1ccccc1 | 40
36 | C/N=C(\S)n1ncnc1N | 93
37 | CCCC/N=C(\S)n1ncnc1N | 21
